A short description of data set [1]: AUC in CD1 mouse at 10 mg/kg, po by LC/MS/MS analysis. Type of data set: ADME, organism-based. The following applies: in vivo. In short, it runs like this: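 Mouse pharmacokinetics after oral dosing at 10 or 50 mg/kg. The 10 mg/kg dose was given in 10% HPbCD + 5% dextrose in WFI at pH 4. The 50 mg/kg dose was given in 5% SBECD in WFI at pH 2. Plasma exposure (AUC), half-life and oral bioavailability were derived.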

The next data set has as its system A549. The experiment in a line: Antiproliferative activity against human A549 cells after 48 hrs by Alamar Blue based assay. Type of data set: functional. The note with it: A549, 48 h. In short, it runs like this: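 Antiproliferation assay in A549 cells, reported as GI50.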
(In general: Alamar Blue is a resazurin reagent that responds to reducing activity.)

In data set [2] the target is T1, NUAK family SNF1-like kinase 1 (Homo sapiens) (UniProt O60285).
T1 sequence (whole entry): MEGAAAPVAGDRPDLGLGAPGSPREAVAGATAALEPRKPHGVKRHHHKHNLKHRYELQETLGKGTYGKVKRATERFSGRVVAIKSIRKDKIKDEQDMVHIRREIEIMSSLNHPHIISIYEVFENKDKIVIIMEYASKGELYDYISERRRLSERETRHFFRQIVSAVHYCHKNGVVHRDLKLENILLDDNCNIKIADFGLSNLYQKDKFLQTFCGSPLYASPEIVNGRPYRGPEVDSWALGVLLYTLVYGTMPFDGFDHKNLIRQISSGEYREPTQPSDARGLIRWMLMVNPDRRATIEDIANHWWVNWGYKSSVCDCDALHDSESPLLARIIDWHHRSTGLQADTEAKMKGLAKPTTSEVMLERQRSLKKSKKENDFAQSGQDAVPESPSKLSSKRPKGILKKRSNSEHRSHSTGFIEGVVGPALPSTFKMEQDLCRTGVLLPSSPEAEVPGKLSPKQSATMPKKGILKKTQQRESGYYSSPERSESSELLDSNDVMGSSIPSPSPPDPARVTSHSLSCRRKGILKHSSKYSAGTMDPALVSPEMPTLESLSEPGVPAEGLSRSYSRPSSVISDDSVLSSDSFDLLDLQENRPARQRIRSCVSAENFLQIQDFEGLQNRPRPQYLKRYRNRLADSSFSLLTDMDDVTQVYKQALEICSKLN
The experiment in a line: Inhibition of recombinant human full length His-tagged NUAK1 expressed in baculovirus at 1 uM. In short, it runs like this: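 Kinase panel of 386 kinases, each screened at a single concentration of 1 μM.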

As to `CC[C@@H](C)Nc1nc(Nc2cc(N3C[C@@H]4C[C@H]3CN4C)cnc2F)ncc1C`, in data set [1], the AUC (in general, concentration integrated over time) is 2.65 µM·h. Also, the GI50 (in general, the concentration at which growth is held to half of that of the control) in the data set on A549 was above 10 µM. Moreover, the inhibition (in general, the share of the control response that was lost under treatment) in data set [2] was 71%.
